Key:
[1] = Antiproliferative activity against HTLV1-carrying human S1T cells isolated from peripheral blood mononuclear cells of adult T leukemic patient after 4 days by MTT assay; assay type: functional; conditions: 96 h
In short: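 Cells grown 4 days without or with a range of compound concentrations; viable cell number read by MTT; IC₅₀ calculated from the resulting data.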

MOLT-4 [2] = experiment: Antiproliferative activity against HTLV1-deficient human MOLT4 cells after 4 days by MTT assay; assay type: functional, cell-based; conditions: MOLT-4, 96 h
In short: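 Cells were cultured without or with a range of test-compound concentrations for 4 days. Viable cell number was then measured by MTT, and IC50 values were calculated from it. The same protocol was run in parallel on S1T cells, an ATL patient-derived line.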

MOLT-4 [3] = experiment: Selectivity index, ratio of IC50 for HTLV1-deficient human MOLT4 cells to IC50 for HTLV1-carrying S1T cells isolated from peripheral blood mononuclear cells of adult T leukemic patient; assay type: functional
In short: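 SI taken as IC₅₀ in MOLT-4 over IC₅₀ in S1T cells. Both IC₅₀ values come from 4-day MTT viable-cell counts over a range of concentrations.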

[4] = Cell cycle arrest in HTLV1-carrying human S1T cells isolated from peripheral blood mononuclear cells of adult T leukemic patient assessed as accumulation at G0/G1 phase at 20 uM after 24 hrs using propidium iodide/RNA staining buffer by FACS analysis; assay type: functional
In short: (§1)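 Cells seeded at 1 × 10⁶/ml with or without 20 µM compound for 24 h. Then PBS wash, fixing in 1% paraformaldehyde, permeabilising in 70% ethanol and 15 min propidium iodide/RNA staining. Phase populations given as % of cells.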

[5] = Cell cycle arrest in HTLV1-carrying human S1T cells isolated from peripheral blood mononuclear cells of adult T leukemic patient assessed as accumulation at G2/M phase at 20 uM after 24 hrs using propidium iodide/RNA staining buffer by FACS analysis; assay type: functional; in short: as §1
[6] = Cell cycle arrest in HTLV1-carrying human S1T cells isolated from peripheral blood mononuclear cells of adult T leukemic patient assessed as accumulation at S phase at 20 uM after 24 hrs using propidium iodide/RNA staining buffer by FACS analysis; assay type: functional; in short: as §1
MOLT-4 [7] = experiment: Cell cycle arrest in HTLV1-deficient human MOLT4 cells assessed as accumulation at G0/G1 phase at 20 uM after 24 hrs using propidium iodide/RNA staining buffer by FACS analysis; assay type: functional; in short: as §1
MOLT-4 [8] = experiment: Cell cycle arrest in HTLV1-deficient human MOLT4 cells assessed as accumulation at G2/M phase at 20 uM after 24 hrs using propidium iodide/RNA staining buffer by FACS analysis; assay type: functional; in short: as §1
MOLT-4 [9] = experiment: Cell cycle arrest in HTLV1-deficient human MOLT4 cells assessed as accumulation at S phase at 20 uM after 24 hrs using propidium iodide/RNA staining buffer by FACS analysis; assay type: functional; in short: as §1
[10] = Induction of apoptosis in HTLV1-carrying human S1T cells isolated from peripheral blood mononuclear cells of adult T leukemic patient at 20 uM after 24 hrs using fluorescein isothiocyanate-conjugated annexin V staining by FACS analysis; assay type: functional
In short: (§2)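 Cells seeded at 1 × 10⁶/ml and held with or without 20 µM compound for 24 or 48 h. Apoptotic cells given as %; relative values are the ratio of treated to untreated apoptosis %.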

[11] = Induction of apoptosis in HTLV1-carrying human S1T cells isolated from peripheral blood mononuclear cells of adult T leukemic patient at 20 uM after 48 hrs using fluorescein isothiocyanate-conjugated annexin V staining by FACS analysis; assay type: functional; in short: as §2
MOLT-4 [12] = experiment: Induction of apoptosis in HTLV1-deficient human MOLT4 cells at 20 uM after 24 hrs using fluorescein isothiocyanate-conjugated annexin V staining by FACS analysis; assay type: functional; in short: as §2
MOLT-4 [13] = experiment: Induction of apoptosis in HTLV1-deficient human MOLT4 cells at 20 uM after 48 hrs using fluorescein isothiocyanate-conjugated annexin V staining by FACS analysis; assay type: functional; in short: as §2
[14] = Induction of apoptosis in HTLV1-carrying human S1T cells isolated from peripheral blood mononuclear cells of adult T leukemic patient at 20 uM after 24 hrs using fluorescein isothiocyanate-conjugated annexin V staining by FACS analysis relative to control; assay type: functional; in short: as §2
[15] = Induction of apoptosis in HTLV1-carrying human S1T cells isolated from peripheral blood mononuclear cells of adult T leukemic patient at 20 uM after 48 hrs using fluorescein isothiocyanate-conjugated annexin V staining by FACS analysis relative to control; assay type: functional; in short: as §2
HL-60 = experiment: Antiproliferative activity against human HL60 cells; assay type: functional, cell-based
Jurkat = experiment: Antiproliferative activity against human Jurkat cells; assay type: functional, cell-based
U-937 = experiment: Antiproliferative activity against human U937 cells; assay type: functional, cell-based
MOLT-4 [16] = experiment: Antiproliferative activity against human MOLT4 cells; assay type: functional, cell-based

Structure (SMILES)	IC50 [1]	IC50 (MOLT-4 [2])	Ratio IC50 (MOLT-4 [3])	other results
CCC(=O)c1ccc2c(c1)C(C)(C)CCC2(C)C	4.7 µM	21.5 µM	4.6	
CC(=S)c1cc2c(cc1O)C(C)(C)CCC2(C)C	6.9 µM	36.4 µM	5.3	
CC(=O)c1ccc(C)c(C)c1	> 100 µM	> 100 µM		
CC(=O)c1cc2c(cc1O)C(C)(C)CCC2(C)C	6.7 µM	82.9 µM	12.4	Activity [4]: 37%; Activity [5]: 23%; Activity [6]: 40%; Activity (MOLT-4 [7]): 42.14%; Activity (MOLT-4 [8]): 11.1%; Activity (MOLT-4 [9]): 46.76%; Activity [10]: 10.1%; Activity [11]: 10.1%; Activity (MOLT-4 [12]): 7%; Activity (MOLT-4 [13]): 4%; Activity [14]: 1.3%; Activity [15]: 2.1%
CC(=O)c1ccc(C)cc1C	> 100 µM	> 100 µM		
COc1cc2c(cc1C(C)=O)C(C)(C)CCC2(C)C	7 µM	11.9 µM	1.7	
CC1(C)CCC(C)(C)c2cc(C(=O)c3ccccc3)ccc21	7 µM	11.8 µM	1.7	
CC(O)c1ccc2c(c1)C(C)(C)CCC2(C)C (racemic)	39.3 µM	34.4 µM	0.87	
CC1(C)CCC(C)(C)c2cc(C(=O)O)ccc21	> 100 µM	61.1 µM		
CC1(C)CCC(C)(C)c2cc(C(=O)c3ccccc3)c(O)cc21	15.2 µM	28.3 µM	1.9	
CC(=O)c1ccc2c(c1)C(C)(C)CCC2(C)C	6.9 µM	66 µM	9.6	
CC1(C)CCC(C)(C)c2cc(C(=O)O)c(O)cc21	29.7 µM	44.4 µM	1.5	
CC(C)(C)C(=O)c1cc2c(cc1O)C(C)(C)CCC2(C)C	41.5 µM	43.2 µM	1	
CC1(C)CCC(C)(C)c2cc(C(N)=O)ccc21	37 µM	39.4 µM	1.1	
CC1(C)CCC(C)(C)c2cc(NC(=O)c3ccc(C(=O)O)cc3)ccc21 [TAMIBAROTENE]				IC50 (HL-60): 6 µM; IC50 (Jurkat): 17.3 µM; IC50 (U-937): 20.2 µM; IC50 (MOLT-4 [16]): 19.5 µM
CC(C)C(=O)c1ccc2c(c1)C(C)(C)CCC2(C)C	3.8 µM	34.6 µM	9.1	
CC1(C)CCC(C)(C)c2cc(C=O)ccc21	33 µM	24.8 µM	0.75	
CC1(C)CCC(C)(C)c2ccccc21	> 100 µM	> 100 µM		
CC(=O)c1cc(C)cc(C)c1	> 100 µM	> 100 µM		
CCC(=O)c1cc2c(cc1O)C(C)(C)CCC2(C)C	4.7 µM	32.3 µM	6.9	
CC(C)C(=O)c1cc2c(cc1O)C(C)(C)CCC2(C)C	6 µM	31.9 µM	5.3	
CON(C)C(=O)c1ccc2c(c1)C(C)(C)CCC2(C)C	12.6 µM	9.9 µM	0.8	
